Measured values: ChEMBL document CHEMBL1671813, “Discovery of potent competitive antagonists and positive modulators of the P2X2 receptor” (J Med Chem, 2011)

How the values were obtained:
P2X purinoceptor 2 = target: T1, P2X purinoceptor 2 (Rattus norvegicus, UniProt P49653); assay: Antagonist activity against rat P2X2 receptor expressed in Xenopus laevis oocyte assessed as inhibition of ATP-induced inward current by two-electrode voltage-clamp electrophysiology
T1 sequence (P49653 whole entry): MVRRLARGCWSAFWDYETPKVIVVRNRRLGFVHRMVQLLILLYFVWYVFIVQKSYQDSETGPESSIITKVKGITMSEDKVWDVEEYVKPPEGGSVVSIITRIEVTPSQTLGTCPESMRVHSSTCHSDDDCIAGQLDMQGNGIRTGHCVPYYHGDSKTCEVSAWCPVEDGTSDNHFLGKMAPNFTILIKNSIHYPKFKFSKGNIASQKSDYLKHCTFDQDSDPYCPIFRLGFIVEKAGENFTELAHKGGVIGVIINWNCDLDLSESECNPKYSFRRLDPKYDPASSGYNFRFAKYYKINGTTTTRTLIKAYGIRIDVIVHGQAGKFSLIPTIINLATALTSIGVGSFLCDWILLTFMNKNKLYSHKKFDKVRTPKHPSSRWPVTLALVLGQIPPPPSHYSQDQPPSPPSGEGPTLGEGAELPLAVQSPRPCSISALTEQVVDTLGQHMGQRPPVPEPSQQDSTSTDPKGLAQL

P2X purinoceptor 4 = target: T2, P2X purinoceptor 4 (Rattus norvegicus, UniProt P51577); assay: Antagonist activity against rat P2X4 receptor expressed in Xenopus laevis oocyte assessed as inhibition of ATP-induced inward current by two-electrode voltage-clamp electrophysiology
T2 sequence (P51577 whole entry): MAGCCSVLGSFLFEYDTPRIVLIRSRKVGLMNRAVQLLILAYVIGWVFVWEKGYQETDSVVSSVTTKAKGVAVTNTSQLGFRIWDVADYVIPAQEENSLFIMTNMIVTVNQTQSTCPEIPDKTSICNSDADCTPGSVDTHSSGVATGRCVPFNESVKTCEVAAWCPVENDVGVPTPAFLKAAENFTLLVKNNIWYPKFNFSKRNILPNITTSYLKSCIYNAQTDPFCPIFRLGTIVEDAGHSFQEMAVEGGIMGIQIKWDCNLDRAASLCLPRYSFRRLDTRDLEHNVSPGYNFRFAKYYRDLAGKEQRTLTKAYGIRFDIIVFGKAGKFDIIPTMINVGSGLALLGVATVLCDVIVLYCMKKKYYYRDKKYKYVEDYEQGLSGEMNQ

P2Y purinoceptor 4 = P2Y purinoceptor 4 (Homo sapiens, UniProt P51582); assay: Antagonist activity against human P2Y4 receptor expressed in 1321N1 astrocytoma cells by calcium mobilization assay; assay type: functional, cell-based
P2Y purinoceptor 4, sequence (P51582 whole entry): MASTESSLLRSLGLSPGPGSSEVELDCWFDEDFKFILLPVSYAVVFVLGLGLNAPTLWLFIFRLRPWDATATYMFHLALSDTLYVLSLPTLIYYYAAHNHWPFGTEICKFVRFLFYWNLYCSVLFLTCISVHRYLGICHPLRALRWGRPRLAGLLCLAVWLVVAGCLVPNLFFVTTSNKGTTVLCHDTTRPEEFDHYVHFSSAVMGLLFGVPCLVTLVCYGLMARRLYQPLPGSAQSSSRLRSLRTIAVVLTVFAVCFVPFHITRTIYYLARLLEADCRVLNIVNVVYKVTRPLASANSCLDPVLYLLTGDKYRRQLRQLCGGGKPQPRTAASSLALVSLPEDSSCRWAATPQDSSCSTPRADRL
Method in brief: (§1)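 Astrocytoma cell lines stably transfected with human P2Y2, human P2Y4 or rat P2Y6 receptor. Inhibition of receptor-mediated intracellular calcium mobilization was measured.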

[1] = target: P2Y purinoceptor 6 (Rattus norvegicus) (UniProt Q63371); assay: Antagonist activity against rat P2Y6 receptor expressed in 1321N1 astrocytoma cells by calcium mobilization assay
P2Y purinoceptor 2 = P2Y purinoceptor 2 (Homo sapiens, UniProt P41231); assay: Antagonist activity against human P2Y2 receptor expressed in 1321N1 astrocytoma cells by calcium mobilization assay; assay type: functional, cell-based
P2Y purinoceptor 2, sequence (P41231 whole entry): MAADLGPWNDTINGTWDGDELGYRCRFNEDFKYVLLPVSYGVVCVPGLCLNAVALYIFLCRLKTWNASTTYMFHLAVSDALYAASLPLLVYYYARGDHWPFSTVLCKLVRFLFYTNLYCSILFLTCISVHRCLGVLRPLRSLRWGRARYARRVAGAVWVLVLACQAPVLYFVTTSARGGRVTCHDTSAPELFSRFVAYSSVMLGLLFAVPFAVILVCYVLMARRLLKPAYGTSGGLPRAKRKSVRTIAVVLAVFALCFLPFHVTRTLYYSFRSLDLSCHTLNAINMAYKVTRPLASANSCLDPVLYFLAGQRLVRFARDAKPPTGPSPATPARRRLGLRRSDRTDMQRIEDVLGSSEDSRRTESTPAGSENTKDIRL
Method in brief: as §1

IC50 (P2X purinoceptor 2) [µM] | IC50 (P2X purinoceptor 4) [µM] | IC50 (P2Y purinoceptor 4) [µM] | IC50 [1] [µM] | IC50 (P2Y purinoceptor 2) [µM] | Compound
0.69 | > 10 | – | – | – | CC(=O)Nc1ccc(Nc2cc(S(=O)(=O)O)c(N)c3c2C(=O)c2ccccc2C3=O)cc1
1 | > 10 | – | – | – | Nc1c(S(=O)(=O)O)cc(Nc2ccc(Nc3ncccn3)c(S(=O)(=O)O)c2)c2c1C(=O)c1ccccc1C2=O
> 1 | 40 | – | – | – | Nc1c(S(=O)(=O)O)cc(Nc2ccc(Nc3nc(Cl)nc(Nc4ccccc4S(=O)(=O)O)n3)c(S(=O)(=O)O)c2)c2c1C(=O)c1ccccc1C2=O [CIBACRON BLUE 3GA]
1 | > 10 | – | – | – | Nc1c(S(=O)(=O)O)cc(Nc2ccc(S(=O)(=O)O)cc2)c2c1C(=O)c1ccccc1C2=O
1 | > 10 | – | – | – | Nc1ccc(Nc2cc(S(=O)(=O)O)c(N)c3c2C(=O)c2ccccc2C3=O)cc1S(=O)(=O)O
> 10 | > 10 | – | – | – | Nc1c(S(=O)(=O)O)cc(Nc2ccccc2S(=O)(=O)O)c2c1C(=O)c1ccccc1C2=O
1 | > 10 | – | – | – | Nc1c(S(=O)(=O)O)cc(Nc2cc(Cl)ccc2C(=O)O)c2c1C(=O)c1ccccc1C2=O
> 10 | > 10 | – | – | – | Cc1cc(Nc2ccccc2)c2c(c1N)C(=O)c1ccccc1C2=O
1 | > 10 | – | – | – | Nc1c(S(=O)(=O)O)cc(Nc2ccc(C(=O)O)cc2)c2c1C(=O)c1ccccc1C2=O
1 | > 10 | – | – | – | Nc1ccccc1Nc1cc(S(=O)(=O)O)c(N)c2c1C(=O)c1ccccc1C2=O
1 | > 10 | – | – | – | Nc1c(S(=O)(=O)O)cc(Nc2ccccc2O)c2c1C(=O)c1ccccc1C2=O
> 10 | > 10 | – | – | – | Nc1ccc(Nc2cc(S(=O)(=O)O)c(N)c3c2C(=O)c2ccccc2C3=O)cc1
0.1 | – | 21.8 | > 10 | – | Nc1c(S(=O)(=O)O)cc(Nc2cccc(Cl)c2)c2c1C(=O)c1ccccc1C2=O
> 1 | – | – | – | – | Nc1c(S(=O)(=O)O)cc(Nc2cccc(F)c2)c2c1C(=O)c1ccccc1C2=O
1 | > 10 | – | – | – | Nc1c(S(=O)(=O)O)cc(NC2CCCCC2)c2c1C(=O)c1ccccc1C2=O
1 | > 10 | – | – | – | Nc1c(S(=O)(=O)O)cc(Nc2ccc(Cl)cc2C(=O)O)c2c1C(=O)c1ccccc1C2=O
1.73 | > 10 | – | – | – | COc1ccc(Nc2cc(S(=O)(=O)O)c(N)c3c2C(=O)c2ccccc2C3=O)cc1
1 | > 10 | – | – | – | Nc1c(S(=O)(=O)O)cc(Nc2ccc(CC(=O)O)cc2)c2c1C(=O)c1ccccc1C2=O
1 | > 10 | – | – | – | Nc1cccc(Nc2cc(S(=O)(=O)O)c(N)c3c2C(=O)c2ccccc2C3=O)c1
> 1 | – | – | – | – | CCc1cccc(Nc2cc(S(=O)(=O)O)c(N)c3c2C(=O)c2ccccc2C3=O)c1
> 10 | > 10 | – | – | – | Nc1c(S(=O)(=O)O)cc(Nc2cccc3ccccc23)c2c1C(=O)c1ccccc1C2=O
0.293 | > 10 | 1.45 | 2.55 | 3.27 | Nc1c(S(=O)(=O)O)cc(Nc2cc(Nc3nc(Cl)nc(Cl)n3)cc(C(=O)O)c2)c2c1C(=O)c1ccccc1C2=O
1 | > 10 | – | – | – | Nc1c(S(=O)(=O)O)cc(Nc2cccc(Br)c2)c2c1C(=O)c1ccccc1C2=O
1 | > 10 | – | – | – | Cc1cc(C)c(Nc2cc(S(=O)(=O)O)c(N)c3c2C(=O)c2ccccc2C3=O)c(C)c1N
1 | > 10 | – | – | – | Nc1c(S(=O)(=O)O)cc(Nc2ccccc2C(=O)O)c2c1C(=O)c1ccccc1C2=O

IC50 (P2X purinoceptor 2) [µM] | IC50 (P2X purinoceptor 4) [µM] | IC50 (P2Y purinoceptor 4) [µM] | IC50 [1] [µM] | IC50 (P2Y purinoceptor 2) [µM] | Compound
1 | > 10 | – | – | – | Nc1c(S(=O)(=O)O)cc(Nc2ccc(F)cc2)c2c1C(=O)c1ccccc1C2=O
2 | > 10 | – | – | – | COc1ccccc1Nc1cc(S(=O)(=O)O)c(N)c2c1C(=O)c1ccccc1C2=O
1 | > 10 | – | – | – | Cc1c(N)cccc1Nc1cc(S(=O)(=O)O)c(N)c2c1C(=O)c1ccccc1C2=O
0.086 | – | 10 | > 10 | 24.3 | Nc1c(S(=O)(=O)O)cc(Nc2cccc(Nc3nc(Cl)nc(Cl)n3)c2)c2c1C(=O)c1ccccc1C2=O
> 1 | – | – | – | – | Nc1c(S(=O)(=O)O)cc(Nc2cc(F)cc(F)c2)c2c1C(=O)c1ccccc1C2=O
1 | > 10 | – | – | – | Cc1ccccc1Nc1cc(S(=O)(=O)O)c(N)c2c1C(=O)c1ccccc1C2=O
1 | > 10 | – | – | – | Nc1c(S(=O)(=O)O)cc(Nc2cccc(C(=O)O)c2)c2c1C(=O)c1ccccc1C2=O
1 | > 10 | – | – | – | Cc1ccc(Nc2cc(S(=O)(=O)O)c(N)c3c2C(=O)c2ccccc2C3=O)c(C)c1
> 1 | > 10 | – | – | – | Nc1c(S(=O)(=O)O)cc(Nc2ccc(Nc3ncccn3)cc2)c2c1C(=O)c1ccccc1C2=O
1 | > 10 | – | – | – | Nc1cc(Nc2cc(S(=O)(=O)O)c(N)c3c2C(=O)c2ccccc2C3=O)ccc1S(=O)(=O)O
0.3 | – | – | – | – | Nc1c(S(=O)(=O)O)cc(Nc2ccc(S(=O)(=O)O)c(Nc3nc(O)nc(O)n3)c2)c2c1C(=O)c1ccccc1C2=O
1 | > 10 | – | 84.6 | – | Nc1c(S(=O)(=O)O)cc(Nc2ccccc2)c2c1C(=O)c1ccccc1C2=O [ACID BLUE 25]
0.197 | > 10 | 10 | – | 30 | Nc1c(S(=O)(=O)O)cc(Nc2ccc(Nc3nc(O)nc(O)n3)cc2)c2c1C(=O)c1ccccc1C2=O
1 | > 10 | – | – | – | Cc1cccc(Nc2cc(S(=O)(=O)O)c(N)c3c2C(=O)c2ccccc2C3=O)c1C
1.16 | > 10 | – | – | – | Nc1c(S(=O)(=O)O)cc(Nc2ccc(Nc3nc(Cl)nc(Cl)n3)c(S(=O)(=O)O)c2)c2c1C(=O)c1ccccc1C2=O
> 1 | – | – | – | – | Nc1c(S(=O)(=O)O)cc(Nc2cccc(C(F)(F)F)c2)c2c1C(=O)c1ccccc1C2=O
1 | > 10 | – | – | – | Nc1cc(Nc2cc(S(=O)(=O)O)c(N)c3c2C(=O)c2ccccc2C3=O)cc(C(=O)O)c1
> 1 | – | – | – | – | COc1cc(Nc2cc(S(=O)(=O)O)c(N)c3c2C(=O)c2ccccc2C3=O)cc(OC)c1
1 | > 10 | – | – | – | Nc1c(S(=O)(=O)O)cc(Nc2ccc(O)c(C(=O)O)c2)c2c1C(=O)c1ccccc1C2=O
1 | > 10 | – | – | – | CCOc1ccccc1Nc1cc(S(=O)(=O)O)c(N)c2c1C(=O)c1ccccc1C2=O
1 | > 10 | – | – | – | Cc1cc(C)c(Nc2cc(S(=O)(=O)O)c(N)c3c2C(=O)c2ccccc2C3=O)c(C)c1 [ACID BLUE 129]
1 | > 10 | – | – | – | Cc1ccc(Nc2cc(S(=O)(=O)O)c(N)c3c2C(=O)c2ccccc2C3=O)cc1
1 | > 10 | – | – | – | Nc1c(S(=O)(=O)O)cc(Nc2ccc(Oc3ccccc3)cc2)c2c1C(=O)c1ccccc1C2=O
> 10 | > 10 | – | – | – | Cc1cccc(Nc2cc(C)c(N)c3c2C(=O)c2ccccc2C3=O)c1
> 1 | – | – | – | – | Nc1c(S(=O)(=O)O)cc(Nc2cccc([N+](=O)[O-])c2)c2c1C(=O)c1ccccc1C2=O

Compound | IC50 (P2X purinoceptor 2) [µM] | IC50 (P2X purinoceptor 4) [µM] | IC50 (P2Y purinoceptor 4) [µM] | IC50 [1] [µM] | IC50 (P2Y purinoceptor 2) [µM]
CCOP(=O)(Cc1ccc(Nc2cc(S(=O)(=O)O)c(N)c3c2C(=O)c2ccccc2C3=O)cc1)OCC | 1 | > 10 | – | – | –
Nc1c(S(=O)(=O)O)cc(Nc2ccc(O)cc2)c2c1C(=O)c1ccccc1C2=O | 0.588 | > 10 | 2.22 | 5.3 | –
